Data set [1] is described as follows: Partition coefficient, log D of the compound at pH 7.4 by HPLC chromatographic method. Format: physicochemical. The conditions noted are these: octanol/water. Summed up: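 logD was estimated by HPLC-DAD-MS.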
Data set [2] can be described thus: Selectivity index ratio of IC50 for African green monkey Vero cells to IC50 for Plasmodium falciparum NF54. Format: functional.
The subject of data set [3] is Plasmodium berghei. As to the kind of experiment: Antimalarial activity against GFP-transfected Plasmodium berghei ANKA infected in NMRI mouse assessed as reduction of parasitemia in blood at 50 mg/kg, po qd for 4 days by flow cytometry analysis. It is filed as functional. More on the design: scale not given: the % may be the effect or the level left. Put shortly:
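In P. berghei-infected mice, compound was dissolved or suspended in a standard non-solubilizing HPMC suspension vehicle and given orally once daily for 4 days (4 × 50 mg/kg). Parasitemia reduction was expressed as % relative to untreated control mice. Mean survival time in days was also recorded.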

Data set [4] is described as follows: Cmax in BALB/C mouse at 50 mg/kg, po. More on the design: dose 50 mg/kg, route oral. It is filed as ADME, organism-based. The conditions noted are these: in vivo.
Data set [5] can be described thus: Solubility of the compound in 0.01 M HCl at pH 2. It is filed as physicochemical. Summed up:
(§1)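 Solubility was measured by a scaled-down shake flask method.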

Data set [6] in a line: Metabolic stability of the compound in human liver microsomes at 0.1 uM after 30 mins by LC-MS/MS analysis. It is filed as ADME. Conditions: read-out: Stability. Summed up: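 A one-point microsomal stability assay was used, expressed as the percentage of parent compound remaining after 30 min incubation.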
For orientation: Liver microsomes are vesicles of endoplasmic reticulum, rich in cytochrome P450 enzymes.

In data set [7] the test system is Plasmodium berghei. The data set can be described thus: Antimalarial activity against GFP-transfected Plasmodium berghei ANKA infected in NMRI mouse assessed as mean survival time at 50 mg/kg, po qd for 4 days by flow cytometry analysis. It is filed as functional. Put shortly: (§2)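 P. berghei-infected mice dosed orally at 50 mg/kg once daily for 4 days. Compound was dissolved or suspended in a standard non-solubilizing HPMC suspension vehicle. Mice were watched for acute toxicity after dosing. Parasitemia reduction was calculated against untreated infected controls, and survival was recorded as mean survival time in days.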
A general note: Flow cytometry measures light scatter and fluorescence of single cells or particles in a stream.

Data set [8] is described as follows: Intrinsic clearance in human liver microsomes assessed per mg of protein at 0.1 uM by LC-MS/MS analysis. It is filed as ADME. The conditions noted are these: read-out: CLH.
In data set [9] the test system is Plasmodium falciparum. As to the kind of experiment: Antiplasmodial activity against multidrug-resistant Plasmodium falciparum K1 by [3H]-hypoxanthine incorporation assay. It is filed as functional, organism-based. Summed up: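 In vitro IC50 against the multidrug-resistant K1 strain of P. falciparum. Chloroquine and artesunate were run as reference drugs in every experiment. Values are means of ≥2 independent experiments.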

Data set [10] concerns Mus musculus. The data set can be described thus: Dose normalized AUC (0 to 5 hrs) in BALB/C mouse at 50 mg/kg, po. Format: ADME, organism-based. The conditions noted are these: in vivo.
Data set [11] is described as follows: Degradation half-life in human liver microsomes at 0.1 uM by LC-MS/MS analysis. Format: ADME.
The subject of another data set is Vero. As to the kind of experiment: Cytotoxicity against African green monkey Vero cells after 48 hrs by MTT assay. It is filed as cell-based. The conditions noted are these: chlorocebus sabaeus.
Data set [12] concerns the target Voltage-gated inwardly rectifying potassium channel KCNH2 (Homo sapiens, UniProt Q12809). As to the kind of experiment: Inhibition of human ERG expressed in CHO cells by patch clamp electrophysiology assay. Format: cell-based. On the technique in general: The patch-clamp technique gives a direct electrical read-out from membranes.
Data set [13] deals with Plasmodium falciparum. The data set can be described thus: Antiplasmodial activity against multidrug-sensitive Plasmodium falciparum NF54 by [3H]-hypoxanthine incorporation assay. Format: functional, organism-based. Put shortly:
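IC50 against P. falciparum NF54 was run with chloroquine and artesunate as reference drugs in every experiment. Values are the mean of at least 2 independent experiments.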

Data set [14] is described as follows: Solubility of the compound in phosphate buffer at pH 6.5. Format: physicochemical. Summed up:
as §1

Data set [15] in a line: AUC (0 to 24 hrs) in BALB/C mouse at 50 mg/kg, po. Format: ADME, organism-based. The conditions noted are these: in vivo. Further details: time < 24 hr, dose 50 mg/kg, route oral.
In data set [16] the test system is Mus musculus. The data set can be described thus: Acute toxicity in GFP-transfected Plasmodium berghei ANKA infected NMRI mouse at 50 mg/kg, po qd for 4 days. Format: organism-based. The conditions noted are these: in vivo, 96 h. Put shortly:
as §2

The values below come from ChEMBL document CHEMBL3616374, “Structure-Activity Relationship Studies of Orally Active Antimalarial 2,4-Diamino-thienopyrimidines” (J Med Chem, 2015).

For orientation: chromatographic logD means lipophilicity estimated from chromatographic retention. The term Cmax denotes the maximum level reached in the sampled fluid or tissue. What is called solubility is how much of the substance goes into solution per volume. In general, IC50 refers to the concentration that gives 50% inhibition. Broadly, the half-life is the time needed for the level to fall by half in the phase considered. A word on the AUC(0-t): it is exposure summed from dosing to a finite time, without extrapolation to infinity.

In brackets after ≈: the same amount, converted by molar mass.

Sequence of Voltage-gated inwardly rectifying potassium channel KCNH2 (Q12809 whole entry): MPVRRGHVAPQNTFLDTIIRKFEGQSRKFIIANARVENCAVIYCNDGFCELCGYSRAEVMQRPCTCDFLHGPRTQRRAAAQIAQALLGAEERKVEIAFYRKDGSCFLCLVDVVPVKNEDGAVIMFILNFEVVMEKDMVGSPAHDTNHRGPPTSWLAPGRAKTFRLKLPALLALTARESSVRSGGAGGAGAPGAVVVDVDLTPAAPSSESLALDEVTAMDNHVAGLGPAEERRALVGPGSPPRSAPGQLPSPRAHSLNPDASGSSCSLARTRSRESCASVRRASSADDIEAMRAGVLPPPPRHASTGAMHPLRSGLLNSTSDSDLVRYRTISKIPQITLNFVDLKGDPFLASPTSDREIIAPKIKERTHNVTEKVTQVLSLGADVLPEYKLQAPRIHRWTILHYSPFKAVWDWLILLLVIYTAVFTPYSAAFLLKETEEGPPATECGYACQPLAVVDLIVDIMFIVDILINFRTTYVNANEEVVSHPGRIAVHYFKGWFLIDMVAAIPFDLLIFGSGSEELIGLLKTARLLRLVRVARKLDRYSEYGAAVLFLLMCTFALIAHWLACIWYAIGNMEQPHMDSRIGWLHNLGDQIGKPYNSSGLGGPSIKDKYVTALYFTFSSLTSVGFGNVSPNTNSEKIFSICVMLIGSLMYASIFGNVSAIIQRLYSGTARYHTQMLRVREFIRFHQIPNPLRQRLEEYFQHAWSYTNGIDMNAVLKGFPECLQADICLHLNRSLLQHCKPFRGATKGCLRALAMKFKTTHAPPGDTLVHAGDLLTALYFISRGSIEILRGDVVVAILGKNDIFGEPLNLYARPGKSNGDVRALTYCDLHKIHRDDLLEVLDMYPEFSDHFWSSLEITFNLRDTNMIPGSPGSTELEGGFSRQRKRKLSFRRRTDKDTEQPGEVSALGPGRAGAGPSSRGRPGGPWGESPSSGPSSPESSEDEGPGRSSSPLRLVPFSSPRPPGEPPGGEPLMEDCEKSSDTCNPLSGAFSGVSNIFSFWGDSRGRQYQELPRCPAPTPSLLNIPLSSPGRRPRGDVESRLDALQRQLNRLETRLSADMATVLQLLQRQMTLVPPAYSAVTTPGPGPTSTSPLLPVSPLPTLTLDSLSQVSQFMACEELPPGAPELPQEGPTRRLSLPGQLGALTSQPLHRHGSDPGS

In [1], `Nc1nc(N2CCC(N)CC2)c2sc(-c3ccc(C(F)(F)F)cc3)cc2n1` came in with a chromatographic logD of 2.4. The “Ratio IC50” value in data set [2] is on record as over 100. Further, the values for the Activity in the data set with Plasmodium berghei [3] and with Vero were 99.8% and “Non-toxic”, respectively. Besides, the maximum concentration (Cmax) in data set [4] turned out to be 1360 nM. Further, the solubility in data set [5] and in data set [14] was 134 µg/mL (≈ 341 µM) throughout. The remaining at 0.5 h, 0.1 µM in data set [6] turned out to be 100%. Also, the MSD in the data set with Plasmodium berghei [7] amounted to 26 days. In addition, the microsomal CLint at 0.1 µM in data set [8] was under 11.6 µL/min/mg. Further, the IC50 in the data set with Plasmodium falciparum [9] was 0.033 µM; in data set [12], 6.1 µM; with Plasmodium falciparum [13], 0.02 µM. Besides, the AUC/dose in the data set with Mus musculus [10] is on record as 2.63 min.ug/ml/(mg/kg). Moreover, the half-life at 0.1 µM in [11] is over 2.5 h. The AUC(0-t) at 24 h in data set [15] came to 21.6 µM·h.

For `CNc1nc(NC2CCNCC2)c2sc(-c3ccc(C(F)(F)F)cc3)cc2n1`, the “Ratio IC50” value in data set [2] is listed as over 100. The Activity in the data set with Plasmodium berghei [3] is recorded as 99.7%; with Vero, “Non-toxic”; with Mus musculus [16], “Non-toxic”. In data set [4], the peak concentration (Cmax) was 2470 nM. For the same compound, the results for the solubility in [5] and in data set [14] were 218 µg/mL (≈ 535 µM) and 147 µg/mL (≈ 361 µM), respectively. For the same compound, the remaining at 0.5 h, 0.1 µM in [6] turned out to be 84%. Moreover, the MSD in the data set with Plasmodium berghei [7] amounted to 12 days. Also, the IC50 in the data set on Plasmodium falciparum [9] came out at 0.024 µM; in the data set on Plasmodium falciparum [13], 0.019 µM. Besides, the AUC/dose in the data set with Mus musculus [10] is reported as 4.24 min.ug/ml/(mg/kg). In data set [15], the AUC(0-t) at 24 h came out at 25 µM·h.

On to `CNc1nc(N2CCC(N)CC2)c2sc(-c3ccc(C(F)(F)F)cc3)cc2n1`, for which, in data set [2], the “Ratio IC50” value is given as over 100. Also, the Activity with Plasmodium berghei [3] is given as 81%; with Vero, “Non-toxic”; in the data set with Mus musculus [16], “Non-toxic”. Besides, the Cmax in data set [4] worked out at 3690 nM. Besides, the solubility was over 200 µg/mL in data set [5] and 17 µg/mL (≈ 41.7 µM) in data set [14]. In addition, the remaining at 0.5 h, 0.1 µM in data set [6] came out at 93%. Moreover, in the data set on Plasmodium berghei [7], the MSD amounted to 7 days. Also, the AUC/dose in the data set on Mus musculus [10] was 7.63 min.ug/ml/(mg/kg). Besides, 0.042 µM corresponded to half-maximal inhibition with Plasmodium falciparum [13] (IC50). The AUC(0-t) at 24 h in [15] came out at 78.2 µM·h.
